Results: ChEMBL document CHEMBL4359856, “Strategies to develop selective CB2 receptor agonists from indole carboxamide synthetic cannabinoids” (Eur J Med Chem, 2019)

Legend:
[1] = target: T1, Cannabinoid receptor 1 (Homo sapiens, UniProt P21554); experiment: Agonist activity at human CB1 receptor expressed in AtT-20 cells measured every 2 secs for 2 mins by FLIPR assay; type: cell-based
Method in brief: (§1)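 After vehicle subtraction, the change was taken as % of baseline. The final DMSO concentration was ≤0.1%. EC50 came from four-parameter concentration–response fits. Each experiment was run in duplicate, with at least three independent experiments; values are mean ± SEM.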

[2] = target: T1, Cannabinoid receptor 1; experiment: Agonist activity at human CB1 receptor expressed in AtT-20 cells at 1 uM measured every 2 secs for 2 mins by FLIPR assay relative to control; type: cell-based; method in brief: as §1
[3] = target: T2, Cannabinoid receptor 2 (Homo sapiens, UniProt P34972); experiment: Agonist activity at human CB2 receptor expressed in AtT-20 cells measured every 2 secs for 2 mins by FLIPR assay; type: cell-based; method in brief: as §1
[4] = target: T2, Cannabinoid receptor 2; experiment: Agonist activity at human CB2 receptor expressed in AtT-20 cells at 1 uM measured every 2 secs for 2 mins by FLIPR assay relative to control; type: cell-based
Method in brief: as §1, with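 “In AtT-20 cells stably expressing human CB1 or CB2, membrane-potential dye fluorescence (530/565 nm) was recorded at 37 °C. After” for “After”, “fits. […]” for “fits.”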

[5] = target: T1, Cannabinoid receptor 1; experiment: Agonist activity at human CB1 receptor expressed in AtT-20 cells at 10 uM measured every 2 secs for 2 mins by FLIPR assay relative to control; type: cell-based; settings: read-out: Activity
[6] = target: T2, Cannabinoid receptor 2; experiment: Agonist activity at human CB2 receptor expressed in AtT-20 cells at 10 uM measured every 2 secs for 2 mins by FLIPR assay relative to control; type: cell-based
[7] = Selectivity index, ratio of EC50 for human CB1 receptor expressed in AtT-20 cells to EC50 for human CB2 receptor expressed in AtT-20 cells

T2 sequence (P34972 whole entry): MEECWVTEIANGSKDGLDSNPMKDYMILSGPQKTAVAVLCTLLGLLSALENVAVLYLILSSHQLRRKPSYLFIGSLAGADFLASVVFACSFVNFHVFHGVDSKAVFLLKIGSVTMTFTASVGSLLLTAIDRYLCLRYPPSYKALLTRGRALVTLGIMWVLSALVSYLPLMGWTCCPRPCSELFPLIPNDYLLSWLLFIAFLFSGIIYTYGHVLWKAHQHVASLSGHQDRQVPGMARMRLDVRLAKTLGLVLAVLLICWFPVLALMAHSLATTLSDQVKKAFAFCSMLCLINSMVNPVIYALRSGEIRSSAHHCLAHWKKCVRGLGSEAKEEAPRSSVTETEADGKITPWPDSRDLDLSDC
T1 sequence (P21554 whole entry): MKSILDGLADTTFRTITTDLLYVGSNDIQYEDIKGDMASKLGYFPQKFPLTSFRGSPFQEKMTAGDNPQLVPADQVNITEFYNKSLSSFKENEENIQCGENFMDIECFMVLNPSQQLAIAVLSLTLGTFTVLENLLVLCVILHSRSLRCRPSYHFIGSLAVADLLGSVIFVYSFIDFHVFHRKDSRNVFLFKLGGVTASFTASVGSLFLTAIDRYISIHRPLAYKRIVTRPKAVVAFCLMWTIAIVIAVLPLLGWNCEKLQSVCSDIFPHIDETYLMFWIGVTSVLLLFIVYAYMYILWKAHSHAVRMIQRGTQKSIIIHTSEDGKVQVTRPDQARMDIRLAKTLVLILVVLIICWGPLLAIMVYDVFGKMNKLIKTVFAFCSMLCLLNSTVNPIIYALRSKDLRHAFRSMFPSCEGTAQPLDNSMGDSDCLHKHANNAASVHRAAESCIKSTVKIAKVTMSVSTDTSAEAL

Question: For `CCCCCn1cc(C(=O)N[C@H](C(=O)OC)C(C)(C)C)c2cccnc21`, which EC50 [1] is on record?
Answer: 1.7 nM

Question: And the Emax at 1 µM [2]?
Answer: 103%

Question: And the EC50 [3]?
Answer: 4.3 nM

Question: And the Emax [4]?
Answer: 102%

Question: What does the source list for `CC(C)(NC(=O)c1cc2ccccc2n1CCCCCO)c1ccccc1`?
Answer: activity at 10 µM [5]: < 50%; EC50 [3]: 217 nM; Emax [4]: 88%

Question: Which activity at 10 µM [5] does the source give for `COC(=O)[C@@H](NC(=O)c1cc2ccccc2n1CCCCCO)C(C)(C)C` here?
Answer: < 50%

Question: And the Activity [6]?
Answer: < 50%

Question: With `CC(C)(NC(=O)c1cn(CCCCCO)c2ncccc12)c1ccccc1` as the compound, how does the EC50 [1] read?
Answer: 466 nM

Question: And the Emax at 1 µM [2]?
Answer: 110%

Question: And the EC50 [3]?
Answer: 152 nM

Question: What about the Emax [4] of the same compound?
Answer: 95%

Question: With `O=C(NC12CC3CC(CC(C3)C1)C2)c1cn(CCCCCO)c2ncccc12` as the compound, how does the EC50 [1] read?
Answer: > 10000 nM

Question: And the activity at 10 µM [5]?
Answer: < 50%

Question: What about the EC50 [3] of the same compound?
Answer: 49 nM

Question: What about the Emax [4] of the same compound?
Answer: 93%

Question: Which results are given for `CCCCCn1cc(C(=O)NC23CC4CC(CC(C4)C2)C3)c2cccnc21`?
Answer: EC50 [1]: 152 nM; Emax at 1 µM [2]: 75%; EC50 [3]: 43 nM; Emax [4]: 101%; Ratio EC50 [7]: 3.5

Question: With `CCCCCn1c(C(=O)NC23CC4CC(CC(C4)C2)C3)cc2ccccc21` as the compound, how does the activity at 10 µM [5] read?
Answer: < 50%

Question: What does the source list for `CC(C)(C)[C@H](NC(=O)c1cc2ccccc2n1CCCCC(F)F)C(N)=O`?
Answer: activity at 10 µM [5]: < 50%; EC50 [3]: 5460 nM; Emax [4]: 128%

Question: Which Emax [4] does the source give for `CCCCCCC(C)(C)c1ccc([C@@H]2C[C@H](O)CC[C@H]2CCCO)c(O)c1` here?
Answer: 106%

Question: Which EC50 [1] does the source give for `CCCCCn1cc(C(=O)N[C@H](C(N)=O)C(C)C)c2cccnc21` here?
Answer: 121 nM

Question: And the Emax at 1 µM [2]?
Answer: 117%

Question: And the EC50 [3]?
Answer: 58 nM

Question: What about the Emax [4] of the same compound?
Answer: 103%

Question: With `CC(C)(C)[C@H](NC(=O)c1cn(CCCCCO)c2ncccc12)C(N)=O` as the compound, how does the EC50 [1] read?
Answer: 491 nM

Question: And the Emax at 1 µM [2]?
Answer: 98%

Question: What about the EC50 [3] of the same compound?
Answer: 50 nM

Question: What about the Emax [4] of the same compound?
Answer: 96%

Question: For `CCCCCn1cc(C(=O)NC23CC4CC(CC(C4)C2)C3)c2ccccc21`, which EC50 [1] is on record?
Answer: 74 nM

Question: And the Emax at 1 µM [2]?
Answer: 108%

Question: What about the EC50 [3] of the same compound?
Answer: 96 nM

Question: And the Emax [4]?
Answer: 85%

Question: Which activity at 10 µM [5] does the source give for `CCCCCn1c(C(=O)NC(C)(C)c2ccccc2)cc2ccccc21` here?
Answer: < 50%

Question: Which EC50 [1] does the source give for `CCCCCn1cc(C(=O)N[C@H](C(=O)OC)C(C)C)c2cccnc21` here?
Answer: 56 nM

Question: What about the Emax at 1 µM [2] of the same compound?
Answer: 97%

Question: And the EC50 [3]?
Answer: 15 nM

Question: What about the Emax [4] of the same compound?
Answer: 98%

Question: What does the source list for `CCCCCn1c(C(=O)N[C@H](C(N)=O)C(C)(C)C)cc2ccccc21`?
Answer: EC50 [1]: > 10000 nM; activity at 10 µM [5]: < 50%; EC50 [3]: 189 nM; Emax [4]: 73%

Question: Which activity at 10 µM [5] does the source give for `COC(=O)[C@@H](NC(=O)c1cc2ccccc2n1CCCCCO)C(C)C` here?
Answer: < 50%

Question: And the Activity [6]?
Answer: < 50%

Question: What does the source list for `CCCCCn1cccc2c(C(=O)NC34CC5CC(CC(C5)C3)C4)cnc1-2`?
Answer: activity at 10 µM [5]: < 50%; Activity [6]: < 50%

Question: With `CC(C)(C)[C@H](NC(=O)c1cc2ccccc2n1CCCCCO)C(N)=O` as the compound, how does the activity at 10 µM [5] read?
Answer: < 50%

Question: For `CCCCCn1cc(C(=O)NC(C)(C)c2ccccc2)c2cccnc21`, which EC50 [1] is on record?
Answer: 35 nM

Question: What about the Emax at 1 µM [2] of the same compound?
Answer: 106%

Question: And the EC50 [3]?
Answer: 104 nM

Question: What about the Emax [4] of the same compound?
Answer: 96%

Question: Which results are given for `CCCCCn1c(C(=O)N[C@H](C(=O)OC)C(C)C)cc2ccccc21`?
Answer: activity at 10 µM [5]: < 50%; EC50 [3]: 713 nM; Emax [4]: 74%

Question: For `CCCCCn1c(C(=O)NC23CC4CC(CC(C4)C2)C3)cc2cccnc21`, which activity at 10 µM [5] is on record?
Answer: < 50%

Question: And the Activity [6]?
Answer: < 50%

Question: What does the source list for `CCCCCn1cc(C(=O)N[C@H](C(N)=O)C(C)(C)C)c2cccnc21`?
Answer: EC50 [1]: 4 nM; Emax at 1 µM [2]: 110%; EC50 [3]: 5 nM; Emax [4]: 94%

Question: What does the source list for `COC(=O)[C@@H](NC(=O)c1cn(CCCCCO)c2ncccc12)C(C)(C)C`?
Answer: EC50 [1]: 234 nM; Emax at 1 µM [2]: 99%; EC50 [3]: 19 nM; Emax [4]: 96%

Question: What does the source list for `CCCCCn1c(C(=O)N[C@H](C(N)=O)C(C)C)cc2ccccc21`?
Answer: activity at 10 µM [5]: < 50%; EC50 [3]: 741 nM; Emax [4]: 74%

Question: Which EC50 [1] does the source give for `CCCCCn1nc(C(=O)NC23CC4CC(CC(C4)C2)C3)c2cccnc21` here?
Answer: 824 nM

Question: What about the Emax at 1 µM [2] of the same compound?
Answer: 97%

Question: And the EC50 [3]?
Answer: 122 nM

Question: And the Emax [4]?
Answer: 104%

Question: What about the “Ratio EC50” value [7] of the same compound?
Answer: 7

Question: What does the source list for `CC(C)[C@H](NC(=O)c1cc2ccccc2n1CCCCCO)C(N)=O`?
Answer: activity at 10 µM [5]: < 50%; Activity [6]: < 50%

Question: With `CCCCCn1c(C(=O)N[C@H](C(=O)OC)C(C)(C)C)cc2ccccc21` as the compound, how does the activity at 10 µM [5] read?
Answer: < 50%
